Screens deposited in PubChem by several laboratories.
A selection: hits, their analogues and other compounds. The true share with any hit is near 2.2%.
GSTO1 counter: blocks human GSTO1 in RBBP9 counter-screen. P78417. recombinant GSTO1, activity-based probe fluorescence polarization. inhibition, % at 5.96 µM. 1.1% of 300,000 active;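 active = inhibition above the campaign mean inhibition plus 3 SD, cut at about 35% in these data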;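 also: 0% = GSTO1-1 with DMSO and 100% = wells lacking GSTO1-1 enzyme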
UBC9 SUMO inh: blocks human SUMOylation mediated by UBC9. HTRF SUMOylation assay, SAE1/SAE2 + UBC9, in vitro. inhibition, % at 35 µM. 0.36% of 290,000 active. AID 2006; in the data active = inhibition above about 50%, passing the limit was not always enough
Rin1 Abl inh: blocks binding of human Rin1 to Abl; inhibition, % at 7.35 µM; AID 588664; 0.4% of 360,000 active; TR-FRET Rin1/Abl binding, biochemical; P00519+Q13671; in the data active = inhibition above about 5%, passing the limit was not always enough
Apaf-1 inh: blocks human Apaf-1 apoptosome activity | reconstituted apoptosome caspase-3 activity, DEVD-Rh110 fluorescence | inhibition, % at 20 µM | 0.71% of 330,000 active | AID 489030; active = inhibition of at least 40% at 20 µM;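 also: plate controls were DMSO wells for no effect and DEVD-CHO caspase inhibitor wells for full effect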
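Assay system: Apoptosome proteins | Medium: pH 7.5 Hepes buffer with CHAPS, BSA, DTT | Also added: Cytochrome c and DEVD-Rh110 substrate | Times: 30 min plus 50 min, RT | Detection: Rhodamine 110 fluorescence at Ex 480/Em 540 nm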
UBC13 polyUb: inhibitors of human UBC13 polyubiquitin chain formation; TR-FRET; inhibition, % at 20 µM; 0.47% of 330,000 active; AID 485273; in the data active = inhibition above about 45%, passing the limit was not always enough
PAD4 FP inh: inhibitors of human PAD4 | Q9UM07 | recombinant PAD4, RCA probe fluorescence polarization | inhibition, % at 6.36 µM | 0.41% of 330,000 active;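 active = percent inhibition above a cutoff equal to the mean of all tested compounds plus 3 SD, cut at about 15% in these data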;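 also: 0% = PAD4 with RCA probe and DMSO and 100% = probe without PAD4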
Rin1 Abl conf: confirmation of inhibitors of human Rin1-Abl interaction | TR-FRET Rin1-Abl binding, purified proteins | AID 602124 | inhibition, % at 7.35 µM | shares compounds with Rin1 Abl inh | 49% of 1,300 active
GFP quencher: quenches GFP fluorescence, counter-screen for Rin1-Abl inhibitors. inhibition, % at 6.75 µM. 8.5% of 1,300 active. inhibitors/quenchers counterscreen. shares compounds with Rin1 Abl inh;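 also: ABL1-eGFP fusion protein alone without its partner RIN1-SBP; 0% = protein with vehicle and 100% = wells lacking protein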
GFP quench DR: counter-screen for Rin1-Abl inhibitors: GFP quenchers, dose response | shares compounds with Rin1 Abl inh | AID 602182 | GFP fluorescence interference/quenching counterscreen | IC50, µM | 230 tested, under 10 active; call rule not given here;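 also: ABL1-eGFP fusion protein alone without its RIN1 binding partner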
* hit, by the source's call. Rule as the data show it, unless noted: active = inhibition above about 6.5%; inactive = the rest.

COc1ccc(C(C)C)cc1S(=O)(=O)n1cnc(C)c1 was read as GSTO1 counter 1, UBC9 SUMO inh -16, Rin1 Abl inh 8.0*, Apaf-1 inh 7, UBC13 polyUb 3, PAD4 FP inh 4, Rin1 Abl conf -3 and GFP quencher 0.
Screening COc1ccc(C(=O)Nc2ccccc2C(=O)Nc2ccccc2C(=O)O)cc1 returned GSTO1 counter -17, UBC9 SUMO inh 16, Rin1 Abl inh 5.6*, Apaf-1 inh 14, UBC13 polyUb 8, PAD4 FP inh 11, Rin1 Abl conf 5 and GFP quencher 0.
C#CCOCCOCCOCCNc1nc(N2CCN(C(=O)CCCCCCCCCCNC(=O)Cn3cc(C[C@@H](C)O)nn3)CC2)nc(N2CCN(C(=O)CCCCCCCCCCNC(=O)[C@@H](CCSC)n3cc(CCO)nn3)CC2)n1 was read as GSTO1 counter -27, Rin1 Abl inh 17*, Apaf-1 inh 30, UBC13 polyUb 26, PAD4 FP inh 4, Rin1 Abl conf 16* and GFP quencher -1.
Cc1cc(C)c(S(=O)(=O)N2CCCC(C(=O)N3CCOCC3)C2)c(C)c1 (configuration not stated) was read as GSTO1 counter 3, UBC9 SUMO inh 0, Rin1 Abl inh 11*, Apaf-1 inh 0, UBC13 polyUb 8, PAD4 FP inh 3, Rin1 Abl conf 8.9* and GFP quencher -1.
COc1ccccc1C(=O)N/C(=C\c1cn(S(=O)(=O)N(C)C)c2ccccc12)C(=O)N1CCCC1 was read as GSTO1 counter -6, UBC9 SUMO inh 1, Rin1 Abl inh 5, Apaf-1 inh 13, UBC13 polyUb 3 and PAD4 FP inh 5.
`COc1ccccc1CNc1nc(NCc2ccc(NC(C)=O)cc2)c2sccc2n1` gave Rin1 Abl inh 10*, Rin1 Abl conf 7.8* and GFP quencher 2.
`NC(=O)N=Nc1c(O)[nH]c2ccc([N+](=O)[O-])cc12` gave GSTO1 counter -1, UBC9 SUMO inh 33, Rin1 Abl inh -3, Apaf-1 inh -6, UBC13 polyUb -16 and PAD4 FP inh 6.
O=C(Cc1cnn(-c2ccccc2)c1)c1ccc(O)c(O)c1O was read as GSTO1 counter 50*, UBC9 SUMO inh 38, Rin1 Abl inh 13*, Apaf-1 inh 19, UBC13 polyUb -8, PAD4 FP inh -7, Rin1 Abl conf 2 and GFP quencher 11*.
For COC(=O)CN1C(=O)[C@@H]2[C@H](C1=O)[C@@H]1CC(C(=O)OC)=C[C@@H](C(=O)OC)[C@@H]3C1=C(C(=O)[C@@]3(C)NC(=O)c1ccccc1)[C@@H]2C the results were GSTO1 counter -2, Rin1 Abl inh 14*, Apaf-1 inh -11, UBC13 polyUb 0, PAD4 FP inh -3, Rin1 Abl conf 4 and GFP quencher 1.
For CCc1noc(C)c1C(=O)N1CCN(S(=O)(=O)c2ccc(Cl)cc2)CC1 the results were Rin1 Abl inh 1, Apaf-1 inh -8, UBC13 polyUb 5 and PAD4 FP inh 1.
`COc1ccc2nc(C)cc(SCC(=O)N/N=C/c3ccccc3)c2c1` gave GSTO1 counter 3, UBC9 SUMO inh -8, Rin1 Abl inh -7, Apaf-1 inh -1, UBC13 polyUb 30 and PAD4 FP inh 12.
For Cc1cc(C(C)(C)C)ccc1OCCCCN1CCCC1 the results were GSTO1 counter 1, UBC9 SUMO inh 2, Rin1 Abl inh -2, Apaf-1 inh 9, UBC13 polyUb 7 and PAD4 FP inh 0.
C#CCOCCOCCOCCNc1nc(N2CCN(C(=O)C([C@@H](C)CC)n3cc(C(N)CC(C)C)nn3)CC2)nc(N2CCN(C(=O)[C@H](CCC(=O)O)n3cc(C(N)Cc4ccc(O)cc4)nn3)CC2)n1 (some centres not stated) was read as GSTO1 counter -1, UBC9 SUMO inh 4, Rin1 Abl inh 0, Apaf-1 inh -9, UBC13 polyUb 14 and PAD4 FP inh 2.
For O=C(COC(=O)CNS(=O)(=O)c1ccccc1)Nc1ncc(Cl)cc1Cl the results were Rin1 Abl inh 2, Apaf-1 inh -13, UBC13 polyUb -5 and PAD4 FP inh -5.
Screening CS(=O)(=O)N(CC(=O)Nc1ccc(S(=O)(=O)N2CCOCC2)cc1)c1ccccc1Br returned GSTO1 counter -11, UBC9 SUMO inh -18, Rin1 Abl inh 9.4*, Apaf-1 inh 8, UBC13 polyUb -6, PAD4 FP inh -3, Rin1 Abl conf -3 and GFP quencher 2.
Screening COC(=O)c1ccc(-n2c(C)cc(C(=O)COC(=O)C3=COCCO3)c2C)cc1 returned Rin1 Abl inh 3, Apaf-1 inh 7, UBC13 polyUb 8 and PAD4 FP inh 3.
For O=C1C2C3C=CC(C3)C2C(=O)N1c1cccc2cccnc12 (configuration not stated) the results were GSTO1 counter -1, UBC9 SUMO inh 2, Rin1 Abl inh -1, Apaf-1 inh -16, UBC13 polyUb 3 and PAD4 FP inh 1.
Screening O=C(c1ccco1)N1CCN(Cc2cc(=O)c(OCc3ccccc3Cl)co2)CC1 returned GSTO1 counter 4, Rin1 Abl inh 14*, Apaf-1 inh -4, UBC13 polyUb -5, PAD4 FP inh 3, Rin1 Abl conf 10* and GFP quencher 1.
For CCOc1ccc(S(=O)(=O)N2CCCCC2)c(C)c1C the results were UBC9 SUMO inh -3 and Rin1 Abl inh 2.
Screening COc1ccc(NC(=O)C2(C)Cc3c(-c4cccc(C(N)=O)c4)ccnc3O2)cc1 (configuration not stated) returned Rin1 Abl inh 10*, Rin1 Abl conf 3 and GFP quencher 1.
`COC(=O)c1ccc(COC(=O)c2ccc(CO)cc2)o1` gave GSTO1 counter -3, UBC9 SUMO inh -4, Rin1 Abl inh 7.3*, Apaf-1 inh -7, UBC13 polyUb -23, PAD4 FP inh -2, Rin1 Abl conf 6 and GFP quencher -1.
For CCCCn1c(CCC(=O)O)nc2cc(S(=O)(=O)N3CCCC3)ccc21 the results were Rin1 Abl inh 1, Apaf-1 inh 6, UBC13 polyUb -10 and PAD4 FP inh -2.
Screening COc1ccc(CC(N)c2csc(NC(=O)NCCc3ccccc3)n2)cc1 (configuration not stated) returned Rin1 Abl inh 10*, Rin1 Abl conf 6.8* and GFP quencher 1.
`C[C@H](CO)N1C[C@H](C)[C@@H](CN(C)S(=O)(=O)c2ccc(F)cc2)Oc2ccc(NC(=O)C3CC3)cc2C1=O` gave Rin1 Abl inh 14*, Apaf-1 inh 3, UBC13 polyUb -1, PAD4 FP inh 2, Rin1 Abl conf 14* and GFP quencher 1.
